Reference: ChEMBL document CHEMBL1944596, “7,8-dichloro-1-oxo-β-carbolines as a versatile scaffold for the development of potent and selective kinase inhibitors with unusual binding modes” (J Med Chem, 2012)

What was measured:
MV4-11 = test: Growth inhibition of human MV4-11 cells after 48 hrs by WST-1 assay; assay type: functional, cell-based; conditions: MV4-11, 48 h
Procedure, shortened: (§1)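 Compound (0–10 μM) added to the culture medium and incubated 48 h. Proliferation and viability read by WST-1 reagent. Survival expressed as percentage of control cultures and IC50 derived by curve fitting.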

K562 = test: Growth inhibition of human K562 cells after 48 hrs by WST-1 assay; assay type: functional, cell-based; conditions: K562, 48 h; procedure, shortened: as §1
[1] = Growth inhibition of human SEM cells after 48 hrs by WST-1 assay; assay type: functional, cell-based; procedure, shortened: as §1
MOLM-13 = test: Growth inhibition of human MOLM13 cells after 48 hrs by WST-1 assay; assay type: functional, cell-based; conditions: MOLM-13, 48 h
Procedure, shortened: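 Inhibitor at 0–10 μM added to the culture medium for 48 h. Proliferation and viability were read with WST-1 reagent. Survival was expressed as a percentage of control cultures, and IC50 was fitted from the concentration series.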

[2] = Growth inhibition of human RS4:11 cells after 48 hrs by WST-1 assay; assay type: functional, cell-based; conditions: RS4-11, 48 h; procedure, shortened: as §1
[3] = molecular target: Casein kinase II subunit alpha' (Homo sapiens) (UniProt P19784); test: Binding affinity to CK2alpha2 assessed as change in thermal denaturation at 10 uM by thermal stability shift assay
Procedure, shortened: (§2)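 Each compound was screened across a kinase panel by thermal stability shift assay. The read-out was the shift in protein melting temperature (ΔTm, in °C) relative to the unliganded kinase. A ΔTm of 4.0 °C served as the hit cutoff.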

[4] = molecular target: T1, Cyclin-G-associated kinase (Homo sapiens) (UniProt O14976); test: Binding affinity to GAK assessed as change in thermal denaturation at 10 uM by thermal stability shift assay; procedure, shortened: as §2
T1 sequence (whole entry): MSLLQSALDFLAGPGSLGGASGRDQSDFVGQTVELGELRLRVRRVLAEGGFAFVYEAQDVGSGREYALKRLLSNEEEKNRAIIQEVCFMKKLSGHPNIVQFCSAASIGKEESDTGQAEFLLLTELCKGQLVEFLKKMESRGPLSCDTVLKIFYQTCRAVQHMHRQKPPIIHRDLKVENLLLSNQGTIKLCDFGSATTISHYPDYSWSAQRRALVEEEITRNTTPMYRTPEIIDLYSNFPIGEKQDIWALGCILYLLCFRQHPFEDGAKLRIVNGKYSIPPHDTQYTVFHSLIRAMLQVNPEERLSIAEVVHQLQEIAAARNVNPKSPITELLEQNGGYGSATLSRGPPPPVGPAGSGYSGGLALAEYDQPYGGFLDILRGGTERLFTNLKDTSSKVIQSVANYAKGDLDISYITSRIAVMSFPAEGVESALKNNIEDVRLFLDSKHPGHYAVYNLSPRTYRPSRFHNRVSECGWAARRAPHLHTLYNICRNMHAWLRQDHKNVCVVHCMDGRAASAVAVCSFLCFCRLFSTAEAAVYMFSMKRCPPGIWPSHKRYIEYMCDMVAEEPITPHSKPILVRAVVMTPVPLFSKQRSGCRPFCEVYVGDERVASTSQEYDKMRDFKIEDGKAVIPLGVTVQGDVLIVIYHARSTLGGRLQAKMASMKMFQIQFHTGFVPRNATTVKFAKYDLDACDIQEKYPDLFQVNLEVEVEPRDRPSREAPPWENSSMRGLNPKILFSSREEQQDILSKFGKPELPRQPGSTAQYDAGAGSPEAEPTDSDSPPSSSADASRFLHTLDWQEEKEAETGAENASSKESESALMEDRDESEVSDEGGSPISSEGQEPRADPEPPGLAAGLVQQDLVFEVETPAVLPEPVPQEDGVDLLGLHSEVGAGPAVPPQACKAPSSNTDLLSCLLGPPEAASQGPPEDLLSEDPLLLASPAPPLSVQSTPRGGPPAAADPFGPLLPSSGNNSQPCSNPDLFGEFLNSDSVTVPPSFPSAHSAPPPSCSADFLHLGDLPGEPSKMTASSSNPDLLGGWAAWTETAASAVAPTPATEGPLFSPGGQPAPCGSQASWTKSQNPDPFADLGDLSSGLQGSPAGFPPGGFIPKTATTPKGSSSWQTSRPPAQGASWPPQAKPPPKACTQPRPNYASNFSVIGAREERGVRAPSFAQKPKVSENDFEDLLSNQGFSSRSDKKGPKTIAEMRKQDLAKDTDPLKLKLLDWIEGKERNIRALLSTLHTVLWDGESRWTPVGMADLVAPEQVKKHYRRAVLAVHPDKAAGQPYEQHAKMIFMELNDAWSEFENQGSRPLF

[5] = molecular target: Dual specificity protein kinase CLK1 (Homo sapiens) (UniProt P49759); test: Binding affinity to CLK1 assessed as change in thermal denaturation at 10 uM by thermal stability shift assay; procedure, shortened: as §2
[6] = molecular target: Serine/threonine-protein kinase pim-3 (Homo sapiens, UniProt Q86V86); test: Binding affinity to PIM3 assessed as change in thermal denaturation at 10 uM by thermal stability shift assay; procedure, shortened: as §2
[7] = molecular target: T2, Myosin light chain kinase family member 4 (Homo sapiens) (UniProt Q86YV6); test: Binding affinity to SGK085 assessed as change in thermal denaturation at 10 uM by thermal stability shift assay; procedure, shortened: as §2
T2 sequence (whole entry): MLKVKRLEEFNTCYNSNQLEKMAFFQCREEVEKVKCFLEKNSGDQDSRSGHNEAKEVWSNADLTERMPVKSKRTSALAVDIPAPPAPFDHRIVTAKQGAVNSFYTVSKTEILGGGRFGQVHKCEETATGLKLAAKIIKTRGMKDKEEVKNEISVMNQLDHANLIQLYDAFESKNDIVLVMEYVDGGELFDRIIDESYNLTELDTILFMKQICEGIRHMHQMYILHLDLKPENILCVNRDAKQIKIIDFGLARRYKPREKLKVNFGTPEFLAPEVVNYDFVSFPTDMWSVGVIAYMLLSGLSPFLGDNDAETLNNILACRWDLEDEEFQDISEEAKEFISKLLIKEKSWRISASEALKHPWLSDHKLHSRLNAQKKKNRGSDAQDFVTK

[8] = molecular target: T3, Serine/threonine-protein kinase 17B (Homo sapiens) (UniProt O94768); test: Binding affinity to DRAK2 assessed as change in thermal denaturation at 10 uM by thermal stability shift assay; procedure, shortened: as §2
T3 sequence (whole entry): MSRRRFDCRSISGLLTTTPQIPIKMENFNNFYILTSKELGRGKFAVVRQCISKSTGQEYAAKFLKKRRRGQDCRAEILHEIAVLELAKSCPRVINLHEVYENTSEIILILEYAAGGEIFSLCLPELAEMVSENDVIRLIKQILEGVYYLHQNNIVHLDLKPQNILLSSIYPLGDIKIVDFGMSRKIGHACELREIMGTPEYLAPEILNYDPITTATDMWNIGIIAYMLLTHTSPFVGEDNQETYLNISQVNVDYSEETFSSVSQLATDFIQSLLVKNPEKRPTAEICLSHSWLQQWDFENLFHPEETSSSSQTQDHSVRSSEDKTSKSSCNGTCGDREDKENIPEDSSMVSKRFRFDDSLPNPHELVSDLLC

[9] = molecular target: Death-associated protein kinase 3 (Homo sapiens) (UniProt O43293); test: Binding affinity to N-terminus His6-tagged DAPK3 expressed in Escherichia coli BL21 (DE3) cells coexpressing pCOEX assessed as change in thermal denaturation at 10 uM by thermal stability shift assay
Procedure, shortened: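 DAPK3 was expressed in E. coli grown in TB with kanamycin and chloramphenicol at 37 °C, cooled to 25 °C, and induced with 0.5 mM IPTG. Binding was read as thermal-shift ΔTm in °C.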

[10] = molecular target: T4, Serine/threonine-protein kinase 17A (Homo sapiens) (UniProt Q9UEE5); test: Binding affinity to DRAK1 assessed as change in thermal denaturation at 10 uM by thermal stability shift assay; procedure, shortened: as §2
T4 sequence (whole entry): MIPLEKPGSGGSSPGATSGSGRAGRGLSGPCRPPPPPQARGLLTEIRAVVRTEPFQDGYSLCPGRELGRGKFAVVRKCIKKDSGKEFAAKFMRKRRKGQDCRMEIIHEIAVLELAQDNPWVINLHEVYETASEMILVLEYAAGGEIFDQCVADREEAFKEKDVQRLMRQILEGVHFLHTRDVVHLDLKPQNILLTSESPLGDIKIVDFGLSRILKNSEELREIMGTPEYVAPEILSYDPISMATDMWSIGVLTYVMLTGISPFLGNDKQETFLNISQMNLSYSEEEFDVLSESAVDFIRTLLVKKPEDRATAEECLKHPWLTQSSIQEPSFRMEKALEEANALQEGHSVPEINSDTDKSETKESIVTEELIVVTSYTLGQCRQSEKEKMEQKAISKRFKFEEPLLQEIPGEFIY

[11] = molecular target: Serine/threonine-protein kinase pim-1 (Homo sapiens, UniProt P11309); test: Binding affinity to PIM1 assessed as change in thermal denaturation at 10 uM by thermal stability shift assay; procedure, shortened: as §2
[12] = molecular target: Dual specificity protein kinase CLK4 (Homo sapiens) (UniProt Q9HAZ1); test: Binding affinity to CLK4 assessed as change in thermal denaturation at 10 uM by thermal stability shift assay; procedure, shortened: as §2
[13] = molecular target: AP2-associated protein kinase 1 (Homo sapiens) (UniProt Q2M2I8); test: Binding affinity to AAK1 assessed as change in thermal denaturation at 10 uM by thermal stability shift assay; procedure, shortened: as §2
Chain of AP2-associated protein kinase 1 (Homo sapiens) (Q2M2I8 whole entry, looked up): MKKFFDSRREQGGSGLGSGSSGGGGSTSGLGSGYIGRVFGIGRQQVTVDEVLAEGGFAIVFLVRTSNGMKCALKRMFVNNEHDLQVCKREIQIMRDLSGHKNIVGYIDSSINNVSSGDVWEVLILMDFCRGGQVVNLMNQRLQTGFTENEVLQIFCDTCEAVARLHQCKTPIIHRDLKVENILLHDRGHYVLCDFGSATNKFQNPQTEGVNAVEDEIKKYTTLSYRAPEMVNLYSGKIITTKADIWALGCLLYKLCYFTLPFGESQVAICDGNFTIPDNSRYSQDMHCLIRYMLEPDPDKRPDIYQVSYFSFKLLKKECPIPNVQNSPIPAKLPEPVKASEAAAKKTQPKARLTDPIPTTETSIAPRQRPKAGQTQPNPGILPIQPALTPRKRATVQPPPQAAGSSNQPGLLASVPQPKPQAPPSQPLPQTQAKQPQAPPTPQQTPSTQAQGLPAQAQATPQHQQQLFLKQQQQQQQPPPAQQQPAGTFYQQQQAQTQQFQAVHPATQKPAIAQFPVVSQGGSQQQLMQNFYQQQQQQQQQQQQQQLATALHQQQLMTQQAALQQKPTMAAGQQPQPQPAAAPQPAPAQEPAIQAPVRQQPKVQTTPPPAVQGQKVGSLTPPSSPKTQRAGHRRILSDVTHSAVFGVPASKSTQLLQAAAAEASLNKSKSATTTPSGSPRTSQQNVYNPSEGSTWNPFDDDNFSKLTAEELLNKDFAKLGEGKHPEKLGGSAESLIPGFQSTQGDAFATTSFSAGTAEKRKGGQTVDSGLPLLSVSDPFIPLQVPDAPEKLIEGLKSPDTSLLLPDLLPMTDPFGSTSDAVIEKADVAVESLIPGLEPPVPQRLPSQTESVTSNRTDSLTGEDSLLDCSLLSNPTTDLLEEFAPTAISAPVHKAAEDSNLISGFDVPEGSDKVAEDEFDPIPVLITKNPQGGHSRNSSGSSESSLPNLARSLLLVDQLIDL

Chain of Serine/threonine-protein kinase pim-1 (P11309 whole entry, looked up): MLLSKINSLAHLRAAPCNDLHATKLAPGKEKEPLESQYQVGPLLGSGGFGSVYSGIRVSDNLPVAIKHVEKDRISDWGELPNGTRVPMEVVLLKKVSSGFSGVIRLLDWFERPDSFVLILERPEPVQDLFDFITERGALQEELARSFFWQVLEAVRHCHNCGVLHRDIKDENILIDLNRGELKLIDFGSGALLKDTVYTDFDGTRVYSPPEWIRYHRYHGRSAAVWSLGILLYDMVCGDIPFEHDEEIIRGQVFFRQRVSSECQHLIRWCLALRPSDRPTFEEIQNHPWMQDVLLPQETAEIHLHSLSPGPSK
Chain of Casein kinase II subunit alpha' (Homo sapiens) (P19784 whole entry, looked up): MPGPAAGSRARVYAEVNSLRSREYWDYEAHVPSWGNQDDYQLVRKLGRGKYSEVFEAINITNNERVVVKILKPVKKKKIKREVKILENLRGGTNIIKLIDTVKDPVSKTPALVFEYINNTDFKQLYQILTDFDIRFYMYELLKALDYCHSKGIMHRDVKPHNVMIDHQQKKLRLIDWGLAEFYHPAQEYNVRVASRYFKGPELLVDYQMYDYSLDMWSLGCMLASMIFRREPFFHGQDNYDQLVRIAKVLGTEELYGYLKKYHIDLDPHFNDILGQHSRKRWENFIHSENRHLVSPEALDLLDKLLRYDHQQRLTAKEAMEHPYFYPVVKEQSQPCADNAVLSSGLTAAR
Chain of Dual specificity protein kinase CLK1 (Homo sapiens) (P49759 whole entry, looked up): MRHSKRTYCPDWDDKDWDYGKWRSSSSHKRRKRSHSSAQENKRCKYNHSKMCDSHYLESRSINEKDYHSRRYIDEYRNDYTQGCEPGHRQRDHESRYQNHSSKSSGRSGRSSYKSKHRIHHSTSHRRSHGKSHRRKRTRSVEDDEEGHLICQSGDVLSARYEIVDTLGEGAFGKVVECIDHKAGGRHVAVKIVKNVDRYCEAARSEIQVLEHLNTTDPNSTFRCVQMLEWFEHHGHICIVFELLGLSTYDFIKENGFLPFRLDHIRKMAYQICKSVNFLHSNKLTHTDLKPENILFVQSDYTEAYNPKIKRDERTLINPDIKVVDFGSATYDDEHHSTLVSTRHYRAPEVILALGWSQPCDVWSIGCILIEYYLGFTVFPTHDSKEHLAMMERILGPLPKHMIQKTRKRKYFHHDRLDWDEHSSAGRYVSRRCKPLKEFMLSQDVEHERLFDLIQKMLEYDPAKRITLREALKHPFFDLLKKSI
Chain of Dual specificity protein kinase CLK4 (Homo sapiens) (Q9HAZ1 whole entry, looked up): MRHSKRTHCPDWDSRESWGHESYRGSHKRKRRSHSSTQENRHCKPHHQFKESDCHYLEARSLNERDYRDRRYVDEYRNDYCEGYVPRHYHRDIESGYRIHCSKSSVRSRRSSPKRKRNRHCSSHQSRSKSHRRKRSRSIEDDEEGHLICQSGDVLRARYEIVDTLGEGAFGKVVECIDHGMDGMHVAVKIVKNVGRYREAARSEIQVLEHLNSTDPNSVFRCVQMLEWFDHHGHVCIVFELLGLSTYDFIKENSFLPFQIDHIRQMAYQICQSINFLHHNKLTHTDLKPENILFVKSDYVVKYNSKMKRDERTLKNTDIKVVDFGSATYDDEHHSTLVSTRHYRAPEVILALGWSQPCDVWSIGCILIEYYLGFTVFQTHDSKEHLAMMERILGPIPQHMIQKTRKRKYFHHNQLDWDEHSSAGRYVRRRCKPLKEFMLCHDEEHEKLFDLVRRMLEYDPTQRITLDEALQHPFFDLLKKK
Chain of Death-associated protein kinase 3 (Homo sapiens) (O43293 whole entry, looked up): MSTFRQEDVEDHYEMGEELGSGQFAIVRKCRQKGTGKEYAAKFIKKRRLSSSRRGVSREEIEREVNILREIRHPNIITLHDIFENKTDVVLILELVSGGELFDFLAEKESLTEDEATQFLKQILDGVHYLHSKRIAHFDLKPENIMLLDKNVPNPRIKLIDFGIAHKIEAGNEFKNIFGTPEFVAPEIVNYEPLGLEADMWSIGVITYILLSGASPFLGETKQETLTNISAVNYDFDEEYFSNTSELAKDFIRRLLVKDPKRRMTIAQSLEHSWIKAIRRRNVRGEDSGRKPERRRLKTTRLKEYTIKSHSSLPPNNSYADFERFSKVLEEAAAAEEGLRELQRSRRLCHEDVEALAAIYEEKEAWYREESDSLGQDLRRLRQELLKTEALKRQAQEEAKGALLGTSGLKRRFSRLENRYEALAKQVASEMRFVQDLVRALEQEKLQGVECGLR

| IC50 (MV4-11) [µM] | IC50 (K562) [µM] | IC50 (MOLM-13) [µM] | ΔTm [3] [°C] | ΔTm [4] [°C] | ΔTm [5] [°C] | ΔTm [6] [°C] | ΔTm [7] [°C] | ΔTm [8] [°C] | ΔTm [10] [°C] | ΔTm [11] [°C] | ΔTm [12] [°C] | ΔTm [13] [°C] | Compound | IC50 [1] [µM] | IC50 [2] [µM] | ΔTm [9] [°C] |
| --- | --- | --- | --- | --- | --- | --- | --- | --- | --- | --- | --- | --- | --- | --- | --- | --- |
| 0.4 | 8 | 0.3 | – | – | – | – | – | – | – | – | – | – | CC(=O)c1cccc(-c2cnc3ccc(NCC4CC4)nn23)c1 | 6 | 8.8 | – |
| – | – | – | 0.8 | 0.9 | 4 | 4 | 0.5 | 2.9 | 3 | 4.7 | 1.1 | 1.7 | Cn1c2c(c3ccc(Cl)c(Cl)c31)C(C#N)C1(CCCCC1)NC2=O (racemic) | – | – | 4.7 |
